Published values of several laboratories.
Lines come from different studies, so protocols differ. pIC50, pKi: −log10 of the molar value.
CTSL: Procathepsin L (CTSL, Homo sapiens, UniProt P07711)
NEU1: Sialidase-1 (NEU1, Homo sapiens, UniProt Q99519)
P4HB: Protein disulfide-isomerase (P4HB, Homo sapiens, UniProt P07237)

| SMILES | target | effect on | action | method | quantity | value |
| --- | --- | --- | --- | --- | --- | --- |
| COCCC(=O)N[C@@H](CCC(N)=O)C(=O)N[C@@H](Cc1ccccc1)C(=O)N[C@@H](CCCNC(=N)N)C(=O)c1nc2ccccc2s1 | CTSL | cell-free assay | – | – | pKi | < 5.00 |
| CC(C)(C)CC(=O)N[C@H]1[C@H]([C@H](O)[C@H](O)CO)OC(C(=O)O)=C[C@@H]1O | NEU1 | enzyme activity | inhibitor | – | pIC50 | 3.80 |
| CS(=O)(=O)N[C@@H](CCC(N)=O)C(=O)N[C@@H](Cc1ccccc1)C(=O)N[C@@H](CCCNC(=N)N)C(=O)c1nccs1 | CTSL | cell-free assay | – | – | pKi | < 5.00 |
| [Cl][Cd][Cl] | Voltage-dependent P/Q-type calcium channel subunit alpha-1A (Homo sapiens, UniProt O00555) | ion current | inhibitor | patch clamp | pIC50 | 5.38 |
| O=C(O)c1cc(O)c(O)c(O)c1 | P4HB | enzyme activity | inhibitor | fluorescence | pIC50 | < 3.30 |
| OB1OCc2cc(F)ccc21 | blaNDM-5 (Escherichia coli, UniProt G3K399) | enzyme activity | inhibitor | – | pIC50 | 4.71 |
| O=C(O[C@@H]1Cc2c(O)cc(O)cc2O[C@H]1c1ccc(O)c(O)c1)c1cc(O)c(O)c(O)c1 | P4HB | enzyme activity | inhibitor | fluorescence | pIC50 | < 4.70 |
| O=C(O)C1=C[C@H](O)[C@@H](n2cc(-c3ccc(-c4ccccc4)cc3)nn2)[C@H]([C@H](O)[C@H](O)CO)O1 | NEU1 | enzyme activity | inhibitor | – | pIC50 | < 3.30 |
